From PubChem BioAssay
Only some compounds are listed: those with a hit (about 1.9% of all), similar ones and a draw of the others.
NPY1 pot ag: human NPY-Y1 potentiation or agonism, primary screen. NPY-Y1 expressing cells, potentiator/agonist activation. actives 0.37% (n = 220,000). P25929. activation, % at 3.6 µM; in the data active = activation above about 33%, passing the limit was not always enough;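 note: cells stimulated with NPY at EC10 then isoproterenol at EC100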
Target sequence (P25929 whole entry, looked up): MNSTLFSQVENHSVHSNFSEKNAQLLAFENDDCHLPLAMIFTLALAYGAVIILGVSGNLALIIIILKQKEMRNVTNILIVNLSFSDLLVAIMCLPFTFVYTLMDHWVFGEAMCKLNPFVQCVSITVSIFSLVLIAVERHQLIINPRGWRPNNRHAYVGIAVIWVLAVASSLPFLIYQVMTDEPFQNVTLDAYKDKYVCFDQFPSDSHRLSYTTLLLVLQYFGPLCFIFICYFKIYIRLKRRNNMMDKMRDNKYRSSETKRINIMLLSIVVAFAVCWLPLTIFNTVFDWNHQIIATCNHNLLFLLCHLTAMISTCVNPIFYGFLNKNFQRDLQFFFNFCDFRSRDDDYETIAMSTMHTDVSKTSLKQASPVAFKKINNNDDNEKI
NPY Y1 blocker: NPY-Y1 (human) receptor antagonism; P25929; inhibition, % at 3.6 µM; AID 1040; actives 1% (n = 200,000); HEK293-CNG Y1 cells, membrane potential fluorescence; NPY at EC95, then isoproterenol;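 active = inhibition above the campaign mean inhibition of all tested compounds plus 3 SD, cut at about 20% in these data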
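System: HEK293 cells with Y1 receptor plus CNG channel / Probe or stimulus: NPY 25 nM then isoproterenol 1 µM plus Ro 20-1724 25 µM / Compound: one concentration, 3.6 µM, in 0.4% DMSO / Schedule: compound incubation 1 h at room temperature, readout 45 min post-stimulation / Measured by: membrane potential fluorescence / Read-out: % inhibition of NPY effect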
NPY2 pot ag: human NPY-Y2 potentiation or agonism, primary screen. P49146. cells expressing NPY-Y2, potentiator/agonist read-out. activation, % at 3.6 µM. actives 0.45% (n = 220,000). AID 1359; in the data active = activation above about 27%;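 note: cells stimulated with NPY near EC25 plus isoproterenol at EC100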
NPY Y2 blocker: antagonists of human neuropeptide Y receptor Y2 | NPY-Y2 expressing cells, antagonist mode | AID 793 | inhibition, % at 2.7 µM | P49146 | actives 0.99% (n = 140,000); in the data active = inhibition above about 17%
NPY1 antag ctr: antagonizes human NPY-Y1, counter-screen to NPY-Y2 antagonists; shares compounds with NPY Y2 blocker; inhibition, % at 3.6 µM; cell-based NPY-Y1 antagonism counterscreen; actives 19% (n = 710);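 note: cells challenged with NPY then isoproterenol with cAMP sensed through a CNG channel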
NPY-Y2 ant conf: human NPY-Y2 antagonism, confirmation | shares compounds with NPY Y2 blocker | HEK293 NPY-Y2 CNG channel, membrane potential fluorescence | inhibition, % at 2.8 µM | actives 32% (n = 710);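 active = mean inhibition of triplicate wells above the hit cutoff set in the primary screen, cut at about 17% in these data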
NPY1 antag conf: human NPY-Y1 antagonism, confirmation | AID 1254 | actives 21% (n = 1,200) | HEK293-CNG NPY-Y1, membrane potential fluorescence, cAMP; NPY challenge against isoproterenol-raised cAMP | inhibition, % at 3.6 µM | shares compounds with NPY Y1 blocker
NPY-Y2 antag ct: counter-screen for NPY-Y1 antagonists: human NPY-Y2 antagonism; shares compounds with NPY Y1 blocker; HEK293 NPY-Y2 CNG membrane potential fluorescence; cells given NPY, then isoproterenol; inhibition, % at 3.6 µM; actives 28% (n = 1,200); AID 1255; in the data active = inhibition above about 17%
Each line names hits and unclear results; the compound was inactive in the other large screens (follow-up assays come after a bar, where shown). Cut-off read from the data, not from the text of the source, unless noted: active = inhibition above about 20%; inactive = the rest.

Cc1cccc(OP(=O)(NCc2ccccc2)Oc2cccc(C)c2)c1	NPY Y2 blocker 19.1 | NPY1 antag ctr inactive | NPY-Y2 ant conf inactive
CC[C@@H](C(N)=O)N1CCCC1=O	none (no result: NPY Y2 blocker)
CCn1ncc(/C=C2/CC3C4CC=C5CC(O)CCC5(C)C4CCC3(C)C2=O)c1C (centres undefined)	none
O=C(Nc1cccnc1)c1c(O)c2c(n(Cc3ccccc3)c1=O)CCCC2	NPY Y2 blocker 18.8 | NPY1 antag ctr inactive | NPY-Y2 ant conf inactive
O=C1C(=O)c2cccc3cccc1c23	none
N=Cc1c(O)n(-c2ccc(C34CC5CC(CC(C5)C3)C4)cc2)c(=O)[nH]c1=O	none
CCC(=NCCC(c1ccccc1)c1ccccc1)c1c(O)n(C)c(=O)n(C)c1=O	NPY Y2 blocker 24.4 | NPY1 antag ctr inactive | NPY-Y2 ant conf 27.5
CN1/C(=C\C=C\C2=[N+](C)c3ccc4ccccc4c3C2(C)C)C(C)(C)c2ccccc21	NPY Y1 blocker active, NPY Y2 blocker active
N#Cc1ccccc1Cn1cc(C(=O)c2cccs2)c2ccccc21	none
CCc1nc(N2CCNCC2)c(C#N)c2c1CSC(C)(C)C2	NPY1 pot ag 92.2, NPY2 pot ag 89.3
COc1ccc(C2NCc3ccc4c(c3-n3cccc32)OCO4)cc1O (centres undefined)	NPY Y2 blocker 18.7 | NPY1 antag ctr 20.9 | NPY-Y2 ant conf 37.1
CCCCn1c(=O)c(C(=O)Nc2nnc(C(C)C)s2)c(O)c2ccccc21	none (no result: NPY Y2 blocker)
CN1C[C@H](CNC(=O)OCc2ccccc2)C[C@@H]2c3cccc4c3c(cn4C)C[C@H]21	NPY Y2 blocker 18.1 | NPY1 antag ctr inactive | NPY-Y2 ant conf inactive
S=P(NC1CCCCC1)(N1CC1)N1CC1	none (no result: NPY Y1 blocker, NPY Y2 blocker)
Cc1nn(C)c(C)c1/C=C1/CC2C3CC=C4CC(O)CCC4(C)C3CCC2(C)C1=O (centres undefined)	NPY Y1 blocker 26.4, NPY Y2 blocker 46.6
O=c1[nH]c(=O)n(-c2cccc3ccccc23)c(O)c1/C=N/N1CCCCCC1	none (no result: NPY Y1 blocker, NPY Y2 blocker)
CCCCCP(=O)(O)c1ccccc1	none
O=C(N=Nc1c(O)[nH]c(=O)[nH]c1=O)C1COc2cc3ccccc3cc2O1 (centres undefined)	NPY Y1 blocker 25.3 (no result: NPY Y2 blocker) | NPY1 antag conf inactive | NPY-Y2 antag ct inactive
O=C1C(=O)c2ccccc2-c2ccccc21	NPY Y1 blocker 38.7, NPY Y2 blocker 40.0
O=C(Nc1ccc(F)cc1)c1c(O)c2c(n(Cc3ccccc3)c1=O)CCCC2	none
COC(=O)C1C=C2c3cccc4[nH]cc(c34)CC2N(C)C1 (centres undefined)	none (no result: NPY Y1 blocker, NPY Y2 blocker)
O=C(c1ccco1)c1cn(Cc2ccc(Cl)cc2)c2ccccc12	NPY Y1 blocker 32.7 | NPY1 antag conf 20.4 | NPY-Y2 antag ct inactive
COC(=O)[C@@H]1C[C@@]1(C)[C@@H](NP(=O)(c1ccccc1)c1ccccc1)c1ccccc1	NPY Y1 blocker 30.5 | NPY1 antag conf inactive | NPY-Y2 antag ct inactive
CN(C)CC1CSCCC1(O)c1ccccc1 (centres undefined)	none
NC(=O)c1ccc(N=Nc2c(O)[nH]c(=O)[nH]c2=O)cc1	none
O=C(CCC(=O)N1CCC2(CC1)OCCO2)Nc1nnc(C2CCCCC2)s1	none (no result: NPY Y1 blocker, NPY Y2 blocker)
Cn1c(O)c(C(=O)c2ccccc2)c(=O)n(C)c1=O	none
COc1ccc(Cc2nccc3cc(OC)c(OC)cc23)cc1OC	NPY Y1 blocker 22.2, NPY Y2 blocker 20.1
C=C1[C@@H](C)[C@H]2[C@H](Cc3ccccc3)NC(=O)[C@]23OC(=O)/C=C/[C@H](O)CCC[C@@H](C)C/C=C/[C@H]3[C@@H]1O	NPY Y1 blocker 20.6 (no result: NPY Y2 blocker)
CCN(CC)C(=O)N[C@H]1C[C@@H]2c3cccc4[nH]cc(c34)C[C@H]2N(C)C1	NPY1 pot ag 83.6, NPY2 pot ag 72.3
CCN(CC)c1ccc(/C=N/c2sc3c(c2C#N)C2CCN3CC2)c(O)c1	none
CC(O)(CS(=O)(=O)c1ccccc1)C(=O)Nc1cccc(C(F)(F)F)c1 (centres undefined)	none
CCNC(=O)[C@H]1O[C@@H](n2cnc3c(N)ncnc32)[C@H](O)[C@@H]1O	NPY Y1 blocker 145.1 (no result: NPY Y2 blocker) | NPY1 antag conf 118.3 | NPY-Y2 antag ct 104.9
CN(C)/C=C1/C(=O)NC(=O)N(CCNc2ncc(C(F)(F)F)cc2Cl)C1=O	none (no result: NPY Y2 blocker)
c1csc(CN2CCNCC2)c1	none (no result: NPY Y2 blocker)
COP(=O)(CC(=O)O)c1ccccc1 (centres undefined)	none
O=C1NC(=O)C(CCc2ccccn2)(Cc2ccc3c(c2)OCO3)C(=O)N1CCc1ccccc1 (centres undefined)	none
Cc1ccc2c(c1)C1CN(C)CCC1N2C(=O)c1cccnc1Cl (centres undefined)	none (no result: NPY Y1 blocker, NPY Y2 blocker)
O=P(NC(c1ccccc1)c1ccccc1)(Oc1ccccc1)Oc1ccccc1	NPY Y1 blocker 21.2, NPY Y2 blocker 37.6
Clc1ccc(COC(Cn2ccnc2)c2ccc(Cl)cc2Cl)cc1 (centres undefined)	NPY Y2 blocker 21.7 | NPY1 antag ctr inactive | NPY-Y2 ant conf 18.1
O=C(c1cccs1)c1cn(Cc2ccccc2Cl)c2ccccc12	NPY Y2 blocker 19.5 | NPY1 antag ctr 21.1 | NPY-Y2 ant conf inactive
COc1ccccc1CCNC1CCCC(C)C1 (centres undefined)	none
CC(C)C(C)(NC(=O)c1cccn(Cc2ccc3c(c2)OC(F)(F)O3)c1=O)C(N)=O (centres undefined)	none (no result: NPY Y2 blocker)
CNCC(O)c1cccc(OC(=O)c2ccccc2C)c1 (centres undefined)	NPY Y1 blocker 22.4 | NPY1 antag conf inactive | NPY-Y2 antag ct inactive
Cc1ccc2c(c1)C1CN(C)CCC1N2C(=O)c1cn(-c2ccccc2)nc1-c1ccccc1 (centres undefined)	NPY Y1 blocker 69.8 (no result: NPY Y2 blocker) | NPY1 antag conf inactive | NPY-Y2 antag ct 24.9
CCCCCSc1cc(OC)c(CCN)cc1OC	NPY1 pot ag 53.0
O=C(CNC(=O)c1cccc(Cl)c1)Nc1ccc(Br)cc1C(=O)c1ccccc1	NPY Y2 blocker 22.5 | NPY1 antag ctr inactive | NPY-Y2 ant conf inactive
CCCC/C(C)=C/[C@@H](NP(=O)(c1ccccc1)c1ccccc1)c1ccccc1	NPY Y2 blocker 27.0 | NPY1 antag ctr 22.7 | NPY-Y2 ant conf 20.2
COc1ccccc1CCNC1CCC(C(C)(C)C)CC1 (centres undefined)	NPY Y1 blocker 29.0, NPY Y2 blocker 30.4
O=c1[nH]c(O)c(N=Nc2cc([N+](=O)[O-])ccc2O)c(=O)[nH]1	none (no result: NPY Y2 blocker)
